In ChEMBL document CHEMBL1137675, “Convenient one-pot synthesis of novel 2-substituted benzimidazoles, tetrahydrobenzimidazoles and imidazoles and evaluation of their in vitro antibacterial and antifungal activities” (2009):
≈ marks a conversion by molar mass, not a printed value.

Experiments:
Salmonella typhimurium = experiment: Antibacterial activity against Salmonella Typhimurium MTCC 98 at 37 degC after 24 hrs by filter paper disk method; format: functional, Salmonella enterica subsp. enterica serovar Typhimurium; conditions: for MIC: Salmonella enterica, MTCC 98, 24 h
Method in brief: (§1)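 Compounds were taken from a 1 mg/ml DMSO stock and serially diluted two-fold over a 300 to 18.75 range, then loaded onto sterile 8 mm paper discs. Bacteria were grown overnight in nutrient broth at 37 °C, pelleted, and resuspended in sterile NSS to 10⁵ cfu/ml. About 0.1 ml was spread on NA plates. Plates were incubated 24 h at 37 °C with a solvent control disc, and inhibition zone diameter was read in mm.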

Bacillus subtilis = experiment: Antibacterial activity against Bacillus subtilis ATCC 6051 at 37 degC after 24 hrs by filter paper disk method; format: functional; conditions: for MIC: Bacillus subtilis, ATCC 6051, 24 h; method in brief: as §1
Staphylococcus aureus = experiment: Antibacterial activity against Staphylococcus aureus MSSA 22 at 37 degC after 24 hrs by filter paper disk method; format: functional; conditions: for MIC: Staphylococcus aureus, MSSA 22, 24 h; method in brief: as §1
Escherichia coli = experiment: Antibacterial activity against Escherichia coli K-12 at 37 degC after 24 hrs by filter paper disk method; format: functional; conditions: for MIC: Escherichia coli, K-12, 24 h; method in brief: as §1
Candida albicans = experiment: Antifungal activity against Candida albicans IOA-109 at 37 degC after 18 to 48 hrs; format: functional; conditions: for MIC: Candida albicans, IOA-109
Aspergillus niger = experiment: Antifungal activity against Aspergillus niger at 28 degC after 72 hrs; format: functional; conditions: for MIC: Aspergillus niger, 72 h
Method in brief: (§2)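 Filamentous fungi were kept on SDA at 28 °C. Spores from 7-day cultures were suspended in sterile normal saline to about 10⁵ cfu/ml, and about 0.1 ml was spread on SDA plates. Compounds were serially diluted two-fold in DMSO and impregnated on 8 mm discs, with a solvent control disc on each plate. Plates were held at 28 °C for 72 h or more, and inhibition zone diameter was read in mm.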

Trichoderma viride = experiment: Antifungal activity against Trichoderma viride at 28 degC after 72 hrs; format: functional; conditions: for MIC: Trichoderma viride, 72 h; method in brief: as §2
Penicillium sp. = experiment: Antifungal activity against Penicillium sp. at 28 degC after 72 hrs; format: functional; conditions: for MIC: Penicillium sp., 72 h; method in brief: as §2
Helminthosporium = experiment: Antifungal activity against Helminthosporium oryzae 2537 ICAR at 28 degC after 72 hrs; format: functional; conditions: for MIC: Helminthosporium, 72 h; method in brief: as §2

## C=CCCCCCCCCc1nc2cc(Cl)ccc2[nH]1
Salmonella typhimurium
  diameter of the inhibition zone (DIZ): 14 mm
  MIC: 37.5 µg/mL (≈ 129 µM)
Bacillus subtilis
  diameter of the inhibition zone (DIZ): 19 mm
  MIC: 75 µg/mL (≈ 258 µM)
Staphylococcus aureus
  diameter of the inhibition zone (DIZ): 22 mm
  MIC: 37.5 µg/mL (≈ 129 µM)
Escherichia coli
  diameter of the inhibition zone (DIZ): 20 mm
  MIC: 75 µg/mL (≈ 258 µM)
Candida albicans
  diameter of the inhibition zone (DIZ): 18 mm
  MIC: 37.5 µg/mL (≈ 129 µM)
Aspergillus niger
  diameter of the inhibition zone (DIZ): 15 mm
  MIC: 37.5 µg/mL (≈ 129 µM)
Trichoderma viride
  diameter of the inhibition zone (DIZ): 10 mm
  MIC: 37.5 µg/mL (≈ 129 µM)
Penicillium sp.
  diameter of the inhibition zone (DIZ): 19 mm
  MIC: 37.5 µg/mL (≈ 129 µM)
Helminthosporium
  diameter of the inhibition zone (DIZ): 15 mm
  MIC: 75 µg/mL (≈ 258 µM)

## CCCCCC[C@@H](O)C/C=C\CCCCCCCc1ncc[nH]1
Salmonella typhimurium
  diameter of the inhibition zone (DIZ): 12 mm
  MIC: 75 µg/mL (≈ 234 µM)
Bacillus subtilis
  diameter of the inhibition zone (DIZ): 18 mm
  MIC: 37.5 µg/mL (≈ 117 µM)
Staphylococcus aureus
  diameter of the inhibition zone (DIZ): 15 mm
  MIC: 150 µg/mL (≈ 468 µM)
Escherichia coli
  diameter of the inhibition zone (DIZ): 12 mm
  MIC: 150 µg/mL (≈ 468 µM)
Candida albicans
  diameter of the inhibition zone (DIZ): 18 mm
  MIC: 75 µg/mL (≈ 234 µM)
Aspergillus niger
  diameter of the inhibition zone (DIZ): 13 mm
  MIC: 150 µg/mL (≈ 468 µM)
Trichoderma viride
  diameter of the inhibition zone (DIZ): 6 mm
  MIC: 75 µg/mL (≈ 234 µM)
Penicillium sp.
  diameter of the inhibition zone (DIZ): 18 mm
  MIC: 150 µg/mL (≈ 468 µM)
Helminthosporium
  diameter of the inhibition zone (DIZ): 13 mm
  MIC: 150 µg/mL (≈ 468 µM)

## CCCCCCCC/C=C\CCCCCCCc1nc2ccccc2[nH]1
Salmonella typhimurium
  diameter of the inhibition zone (DIZ): 14 mm
  MIC: 75 µg/mL (≈ 212 µM)
Bacillus subtilis
  diameter of the inhibition zone (DIZ): 21 mm
  MIC: 75 µg/mL (≈ 212 µM)
Staphylococcus aureus
  diameter of the inhibition zone (DIZ): 18 mm
  MIC: 150 µg/mL (≈ 423 µM)
Escherichia coli
  diameter of the inhibition zone (DIZ): 16 mm
  MIC: 150 µg/mL (≈ 423 µM)
Candida albicans
  diameter of the inhibition zone (DIZ): 19 mm
  MIC: 75 µg/mL (≈ 212 µM)
Aspergillus niger
  diameter of the inhibition zone (DIZ): 16 mm
  MIC: 150 µg/mL (≈ 423 µM)
Trichoderma viride
  diameter of the inhibition zone (DIZ): 6 mm
  MIC: 75 µg/mL (≈ 212 µM)
Penicillium sp.
  diameter of the inhibition zone (DIZ): 18 mm
  MIC: 75 µg/mL (≈ 212 µM)
Helminthosporium
  diameter of the inhibition zone (DIZ): 12 mm
  MIC: 150 µg/mL (≈ 423 µM)

## CCCCC/C=C\CC[C@H](O)CCCCCCCc1nc2cc(Cl)ccc2[nH]1
Salmonella typhimurium
  diameter of the inhibition zone (DIZ): 17 mm
  MIC: 37.5 µg/mL (≈ 92.6 µM)
Bacillus subtilis
  diameter of the inhibition zone (DIZ): 20 mm
  MIC: 75 µg/mL (≈ 185 µM)
Staphylococcus aureus
  diameter of the inhibition zone (DIZ): 21 mm
  MIC: 37.5 µg/mL (≈ 92.6 µM)
Escherichia coli
  diameter of the inhibition zone (DIZ): 19 mm
  MIC: 37.5 µg/mL (≈ 92.6 µM)
Candida albicans
  diameter of the inhibition zone (DIZ): 18 mm
  MIC: 37.5 µg/mL (≈ 92.6 µM)
Aspergillus niger
  diameter of the inhibition zone (DIZ): 14 mm
  MIC: 37.5 µg/mL (≈ 92.6 µM)
Trichoderma viride
  diameter of the inhibition zone (DIZ): 8 mm
  MIC: 37.5 µg/mL (≈ 92.6 µM)
Penicillium sp.
  diameter of the inhibition zone (DIZ): 19 mm
  MIC: 37.5 µg/mL (≈ 92.6 µM)
Helminthosporium
  diameter of the inhibition zone (DIZ): 14 mm
  MIC: 75 µg/mL (≈ 185 µM)

## CCCCCC[C@@H](O)C/C=C\CCCCCCCc1nc2cc([N+](=O)[O-])ccc2[nH]1
Salmonella typhimurium
  diameter of the inhibition zone (DIZ): 12 mm
  MIC: 37.5 µg/mL (≈ 90.2 µM)
Bacillus subtilis
  diameter of the inhibition zone (DIZ): 21 mm
  MIC: 37.5 µg/mL (≈ 90.2 µM)
Staphylococcus aureus
  diameter of the inhibition zone (DIZ): 19 mm
  MIC: 37.5 µg/mL (≈ 90.2 µM)
Escherichia coli
  diameter of the inhibition zone (DIZ): 16 mm
  MIC: 37.5 µg/mL (≈ 90.2 µM)
Candida albicans
  diameter of the inhibition zone (DIZ): 19 mm
  MIC: 37.5 µg/mL (≈ 90.2 µM)
Aspergillus niger
  diameter of the inhibition zone (DIZ): 16 mm
  MIC: 37.5 µg/mL (≈ 90.2 µM)
Trichoderma viride
  diameter of the inhibition zone (DIZ): 9 mm
  MIC: 37.5 µg/mL (≈ 90.2 µM)
Penicillium sp.
  diameter of the inhibition zone (DIZ): 19 mm
  MIC: 37.5 µg/mL (≈ 90.2 µM)
Helminthosporium
  diameter of the inhibition zone (DIZ): 15 mm
  MIC: 75 µg/mL (≈ 180 µM)

## C=CCCCCCCCCc1ncc[nH]1
Salmonella typhimurium
  diameter of the inhibition zone (DIZ): 14 mm
  MIC: 74 µg/mL (≈ 359 µM)
Bacillus subtilis
  diameter of the inhibition zone (DIZ): 22 mm
  MIC: 37.5 µg/mL (≈ 182 µM)
Staphylococcus aureus
  diameter of the inhibition zone (DIZ): 16 mm
  MIC: 150 µg/mL (≈ 727 µM)
Escherichia coli
  diameter of the inhibition zone (DIZ): 15 mm
  MIC: 150 µg/mL (≈ 727 µM)
Candida albicans
  diameter of the inhibition zone (DIZ): 19 mm
  MIC: 75 µg/mL (≈ 363 µM)
Aspergillus niger
  diameter of the inhibition zone (DIZ): 11 mm
  MIC: 150 µg/mL (≈ 727 µM)
Trichoderma viride
  diameter of the inhibition zone (DIZ): 6 mm
  MIC: 75 µg/mL (≈ 363 µM)
Penicillium sp.
  diameter of the inhibition zone (DIZ): 16 mm
  MIC: 150 µg/mL (≈ 727 µM)
Helminthosporium
  diameter of the inhibition zone (DIZ): 12 mm
  MIC: 150 µg/mL (≈ 727 µM)
